Test results taken from ChEMBL document CHEMBL3352534, “A prodrug strategy for the oral delivery of a poorly soluble HCV NS5B thumb pocket 1 polymerase inhibitor using self-emulsifying drug delivery systems (SEDDS)” (Bioorg Med Chem Lett, 2015).
In brackets after ≈: the same amount, converted by molar mass.

Key:
[1] = Prodrug solubility in PEG400; type: ADME
Liver microsome [2] = experiment: Prodrug conversion in rat liver microsomes assessed as half life
[3] = Prodrug solubility in capmul; type: ADME
[4] = Prodrug solubility in solutol; type: ADME
[5] = Prodrug solubility in Labrasol; type: ADME
Liver microsome [6] = experiment: Prodrug conversion in human liver microsomes assessed as half life
[7] = Prodrug conversion in simulated gastric fluid assessed as half life; type: ADME; conditions: simulated gi fluid
Summary of the method: (§1)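 Incubations used 2 µM compound at 37 °C in either SGF (0.2% NaCl/HCl, pH 1.2, pepsin 3.2 mg/mL) or SIF (KH2PO4/NaOH, pH 7.5, pancreatin 10 mg/mL). Samples were quenched 1:2 with acetonitrile/methanol 1:1 and analysed by HPLC. t1/2 = 0.693/first-order disappearance rate.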

[8] = Cmax in rat plasma at 10 mg/kg, po using 10.6% PEG400, 5.4% Cremophor EL, 2.6% Labrasol, 1.4% Capmul MCM in water (80%) vehicle; type: ADME, organism-based; parameters: dose 10 mg/kg, route oral; conditions: plasma
Summary of the method: (§2)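 Fasted rats were given a single 10 mg/kg oral dose, with n = 3 per dose and route. Plasma was extracted by solid-phase extraction. Analysis used HPLC with diode-array UV (200–400 nm, peak height at best S/N) or LC/MS. Calibration standards were made in blank plasma, with LOQ 7–14 ng/mL. Parameters came from noncompartmental analysis.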

Rattus norvegicus [9] = experiment: AUC in rat plasma assessed as (E)-3-(4-(1-(2-(5-chloropyrimidin-2-yl)-3-cyclopentyl-1-methyl-1H-indole-6-carboxamido)cyclobutanecarboxamido)-2-ethoxyphenyl)acrylic acid at 10 mg/kg, po using 10.6% PEG400, 5.4% Cremophor EL, 2.6% Labrasol, 1.4% Capmul MCM in water (80%) vehicle; type: ADME, organism-based; parameters: dose 10 mg/kg, route oral; conditions: in vivo; summary of the method: as §2
Rattus norvegicus [10] = experiment: Cmax in rat plasma assessed as (E)-3-(4-(1-(2-(5-chloropyrimidin-2-yl)-3-cyclopentyl-1-methyl-1H-indole-6-carboxamido)cyclobutanecarboxamido)-2-ethoxyphenyl)acrylic acid at 10 mg/kg, po using 10.6% PEG400, 5.4% Cremophor EL, 2.6% Labrasol, 1.4% Capmul MCM in water (80%) vehicle; type: ADME, organism-based; parameters: dose 10 mg/kg, route oral; conditions: in vivo; summary of the method: as §2
[11] = AUC in rat plasma at 10 mg/kg, po using 10.6% PEG400, 5.4% Cremophor EL, 2.6% Labrasol, 1.4% Capmul MCM in water (80%) vehicle; type: ADME, organism-based; parameters: dose 10 mg/kg, route oral; conditions: plasma; summary of the method: as §2
Plasma [12] = experiment: Prodrug conversion in rat plasma assessed as half life; type: ADME, cell-free
Summary of the method: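 Rat plasma (from centrifuged whole blood) was incubated with 2 µM compound at 37 °C. Samples were quenched 1:3 with acetonitrile/methanol 1:1, centrifuged and analysed by HPLC-PDA. Half-life was taken as 0.693/first-order rate of loss of the starting compound.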

[13] = Prodrug conversion in human intestinal microsomes assessed as half life
Intestine = experiment: Prodrug conversion in rat intestinal microsomes assessed as half life
Plasma [14] = experiment: Prodrug conversion in human plasma assessed as half life
[15] = Prodrug conversion in simulated intestinal fluid assessed as half life; type: ADME; conditions: simulated gi fluid; summary of the method: as §1

CCCN(C)C(=O)COC(=O)/C=C/c1ccc(NC(=O)C2(NC(=O)c3ccc4c(C5CCCC5)c(-c5ncc(Cl)cn5)n(C)c4c3)CCC2)cc1OCC
solubility [1]: < 200 mg/mL
t1/2 (Liver microsome [2]): 0.317 h
solubility [3]: < 200 mg/mL
solubility [4]: < 200 mg/mL
solubility [5]: < 200 mg/mL
t1/2 (Liver microsome [6]): 0.317 h

CCOc1cc(NC(=O)C2(NC(=O)c3ccc4c(C5CCCC5)c(-c5ncc(Cl)cn5)n(C)c4c3)CCC2)ccc1/C=C/C(=O)OCC(N)=O
t1/2 [7]: 0.6 h
solubility [1]: > 200 mg/mL
Cmax [8]: 40 nM
AUC (Rattus norvegicus [9]): 16.7 µM·h
t1/2 (Liver microsome [2]): 0.383 h
solubility [3]: < 200 mg/mL
solubility [4]: 200 mg/mL (≈ 286 mM)
solubility [5]: > 200 mg/mL
Cmax (Rattus norvegicus [10]): 4400 nM
t1/2 (Liver microsome [6]): 0.983 h
AUC [11]: 0.13 µM·h

CCOc1cc(NC(=O)C2(NC(=O)c3ccc4c(C5CCCC5)c(-c5ncc(Cl)cn5)n(C)c4c3)CCC2)ccc1/C=C/C(=O)OCC(=O)NC
solubility [1]: > 200 mg/mL
t1/2 (Liver microsome [2]): 0.5 h
solubility [3]: < 200 mg/mL
solubility [4]: < 200 mg/mL
solubility [5]: 200 mg/mL (≈ 280 mM)
t1/2 (Liver microsome [6]): 0.567 h

CCOc1cc(NC(=O)C2(NC(=O)c3ccc4c(C5CCCC5)c(-c5ncc(Cl)cn5)n(C)c4c3)CCC2)ccc1/C=C/C(=O)OCC(=O)N(C)C(C)C
solubility [1]: > 200 mg/mL
t1/2 (Liver microsome [2]): 0.267 h
solubility [3]: < 200 mg/mL
solubility [4]: < 200 mg/mL
solubility [5]: < 200 mg/mL
t1/2 (Liver microsome [6]): 0.65 h

CCOc1cc(NC(=O)C2(NC(=O)c3ccc4c(C5CCCC5)c(-c5ncc(Cl)cn5)n(C)c4c3)CCC2)ccc1/C=C/C(=O)OCCOCCOC
Cmax [8]: 30 nM
AUC (Rattus norvegicus [9]): 23.1 µM·h
t1/2 (Liver microsome [2]): 1.07 h
solubility [3]: < 60 mg/mL
solubility [4]: < 100 mg/mL
solubility [5]: < 30 mg/mL
Cmax (Rattus norvegicus [10]): 4600 nM
t1/2 (Liver microsome [6]): 0.85 h
AUC [11]: 0.1 µM·h

CCOc1cc(NC(=O)C2(NC(=O)c3ccc4c(C5CCCC5)c(-c5ncc(Cl)cn5)n(C)c4c3)CCC2)ccc1/C=C/C(=O)OCC(=O)N1CCCC1
solubility [1]: > 200 mg/mL
t1/2 (Liver microsome [2]): 1.47 h
solubility [3]: < 200 mg/mL
solubility [4]: 200 mg/mL (≈ 265 mM)
solubility [5]: 200 mg/mL (≈ 265 mM)
t1/2 (Liver microsome [6]): 1.65 h

CCOc1cc(NC(=O)C2(NC(=O)c3ccc4c(C5CCCC5)c(-c5ncc(Cl)cn5)n(C)c4c3)CCC2)ccc1/C=C/C(=O)OCc1ccccc1
t1/2 [7]: 1.83 h
t1/2 (Plasma [12]): 2.23 h
t1/2 [13]: > 5 h
t1/2 (Intestine): > 5 h
t1/2 (Liver microsome [2]): 2.17 h
t1/2 (Plasma [14]): > 5 h
t1/2 [15]: > 5 h
t1/2 (Liver microsome [6]): > 5 h

CCOc1cc(NC(=O)C2(NC(=O)c3ccc4c(C5CCCC5)c(-c5ncc(Cl)cn5)n(C)c4c3)CCC2)ccc1/C=C/C(=O)N[C@@H](CCC(=O)O)C(N)=O
t1/2 [7]: 0.533 h
t1/2 [15]: 4.23 h

CCOc1cc(NC(=O)C2(NC(=O)c3ccc4c(C5CCCC5)c(-c5ncc(Cl)cn5)n(C)c4c3)CCC2)ccc1/C=C/C(=O)OCC(=O)OCc1ccccc1
t1/2 [7]: 3.03 h
t1/2 (Plasma [12]): 6.6 h
t1/2 [13]: > 5 h
t1/2 (Intestine): > 5 h
t1/2 (Liver microsome [2]): 2.2 h
t1/2 (Plasma [14]): > 5 h
t1/2 [15]: 1.63 h
t1/2 (Liver microsome [6]): 26.15 h

CCOc1cc(NC(=O)C2(NC(=O)c3ccc4c(C5CCCC5)c(-c5ncc(Cl)cn5)n(C)c4c3)CCC2)ccc1/C=C/C(=O)OC(=O)C[C@H](O)C(=O)O
t1/2 (Liver microsome [2]): 7.92 h
t1/2 (Liver microsome [6]): 5.57 h

CCOc1cc(NC(=O)C2(NC(=O)c3ccc4c(C5CCCC5)c(-c5ncc(Cl)cn5)n(C)c4c3)CCC2)ccc1/C=C/C(=O)N(C)CCO
t1/2 (Liver microsome [2]): 2.25 h
t1/2 (Liver microsome [6]): 1.3 h

CCOc1cc(NC(=O)C2(NC(=O)c3ccc4c(C5CCCC5)c(-c5ncc(Cl)cn5)n(C)c4c3)CCC2)ccc1/C=C/C(=O)OCCC(C)C
t1/2 [7]: 1.43 h
t1/2 (Plasma [12]): 18.02 h
t1/2 [13]: > 5 h
t1/2 (Intestine): > 5 h
t1/2 (Liver microsome [2]): 1.42 h
t1/2 (Plasma [14]): 6.18 h
t1/2 [15]: > 5 h
t1/2 (Liver microsome [6]): > 5 h

CCOc1cc(NC(=O)C2(NC(=O)c3ccc4c(C5CCCC5)c(-c5ncc(Cl)cn5)n(C)c4c3)CCC2)ccc1/C=C/C(=O)OCC(=O)OCc1ccc(Cl)cc1
t1/2 (Liver microsome [2]): 11.4 h
t1/2 (Liver microsome [6]): 5.62 h

CCOc1cc(NC(=O)C2(NC(=O)c3ccc4c(C5CCCC5)c(-c5ncc(Cl)cn5)n(C)c4c3)CCC2)ccc1/C=C/C(=O)NCCO
t1/2 (Liver microsome [2]): 1.48 h
t1/2 (Liver microsome [6]): 1.63 h

CCCCOC(=O)COC(=O)/C=C/c1ccc(NC(=O)C2(NC(=O)c3ccc4c(C5CCCC5)c(-c5ncc(Cl)cn5)n(C)c4c3)CCC2)cc1OCC
t1/2 (Liver microsome [2]): 15.8 h
t1/2 (Liver microsome [6]): 5.98 h

CCOc1cc(NC(=O)C2(NC(=O)c3ccc4c(C5CCCC5)c(-c5ncc(Cl)cn5)n(C)c4c3)CCC2)ccc1/C=C/C(=O)OCCOc1ccccc1
t1/2 (Liver microsome [2]): 16.5 h
t1/2 (Liver microsome [6]): > 5 h

CCOC(=O)/C=C/c1ccc(NC(=O)C2(NC(=O)c3ccc4c(C5CCCC5)c(-c5ncc(Cl)cn5)n(C)c4c3)CCC2)cc1OCC
t1/2 [7]: 0.333 h
t1/2 (Plasma [12]): 8.18 h
t1/2 [13]: > 5 h
t1/2 (Intestine): > 5 h
t1/2 (Liver microsome [2]): 3.07 h
t1/2 (Plasma [14]): > 5 h
t1/2 [15]: > 5 h
t1/2 (Liver microsome [6]): > 5 h

CCOc1cc(NC(=O)C2(NC(=O)c3ccc4c(C5CCCC5)c(-c5ncc(Cl)cn5)n(C)c4c3)CCC2)ccc1/C=C/C(=O)OCC(=O)O
t1/2 (Liver microsome [2]): 1.17 h
t1/2 (Liver microsome [6]): 3.1 h

CCCOC(=O)/C=C/c1ccc(NC(=O)C2(NC(=O)c3ccc4c(C5CCCC5)c(-c5ncc(Cl)cn5)n(C)c4c3)CCC2)cc1OCC
t1/2 [7]: 2.23 h
t1/2 (Plasma [12]): 15.2 h
t1/2 [13]: > 5 h
t1/2 (Intestine): > 5 h
t1/2 (Liver microsome [2]): 0.35 h
t1/2 (Plasma [14]): > 5 h
t1/2 [15]: > 5 h
t1/2 (Liver microsome [6]): > 5 h

CCCCCCOC(=O)/C=C/c1ccc(NC(=O)C2(NC(=O)c3ccc4c(C5CCCC5)c(-c5ncc(Cl)cn5)n(C)c4c3)CCC2)cc1OCC
t1/2 [7]: 0.883 h
Cmax [8]: 400 nM
AUC (Rattus norvegicus [9]): 3.2 µM·h
t1/2 (Liver microsome [2]): 12.7 h
Cmax (Rattus norvegicus [10]): 200 nM
t1/2 (Liver microsome [6]): 17.88 h
AUC [11]: 2.2 µM·h

CCOc1cc(NC(=O)C2(NC(=O)c3ccc4c(C5CCCC5)c(-c5ncc(Cl)cn5)n(C)c4c3)CCC2)ccc1/C=C/C(=O)OCOC(=O)C(C)(C)C
t1/2 [7]: < 0.033 h
Cmax [8]: 40 nM
AUC (Rattus norvegicus [9]): 19.6 µM·h
t1/2 (Liver microsome [2]): 5.6 h
Cmax (Rattus norvegicus [10]): 1700 nM
t1/2 (Liver microsome [6]): 4.12 h
AUC [11]: 0.3 µM·h

CCOc1cc(NC(=O)C2(NC(=O)c3ccc4c(C5CCCC5)c(-c5ncc(Cl)cn5)n(C)c4c3)CCC2)ccc1/C=C/C(=O)N[C@@H](CCCNC(=N)N)C(N)=O
t1/2 [7]: 0.467 h

CCOC(=O)COC(=O)/C=C/c1ccc(NC(=O)C2(NC(=O)c3ccc4c(C5CCCC5)c(-c5ncc(Cl)cn5)n(C)c4c3)CCC2)cc1OCC
t1/2 (Liver microsome [2]): 2.45 h
t1/2 (Liver microsome [6]): 1.6 h

CCOc1cc(NC(=O)C2(NC(=O)c3ccc4c(C5CCCC5)c(-c5ncc(Cl)cn5)n(C)c4c3)CCC2)ccc1/C=C/C(=O)OCCNN1CCCC1
Cmax [8]: 40 nM
AUC (Rattus norvegicus [9]): 25.6 µM·h
t1/2 (Liver microsome [2]): 0.783 h
solubility [3]: < 100 mg/mL
solubility [4]: < 100 mg/mL
solubility [5]: < 100 mg/mL
Cmax (Rattus norvegicus [10]): 6100 nM
t1/2 (Liver microsome [6]): 0.683 h
AUC [11]: 0.06 µM·h

CCOc1cc(NC(=O)C2(NC(=O)c3ccc4c(C5CCCC5)c(-c5ncc(Cl)cn5)n(C)c4c3)CCC2)ccc1/C=C/C(=O)OCC(Cl)(Cl)Cl
t1/2 [7]: 1.75 h
t1/2 (Plasma [12]): 1.3 h
t1/2 [13]: > 5 h
t1/2 (Intestine): > 5 h
t1/2 (Liver microsome [2]): 0.233 h
t1/2 (Plasma [14]): > 5 h
t1/2 [15]: > 5 h
t1/2 (Liver microsome [6]): > 5 h

CCOc1cc(NC(=O)C2(NC(=O)c3ccc4c(C5CCCC5)c(-c5ncc(Cl)cn5)n(C)c4c3)CCC2)ccc1/C=C/C(=O)N[C@@H](CC(=O)O)C(N)=O
t1/2 [7]: > 5 h
t1/2 [15]: 0.067 h

CCOc1cc(NC(=O)C2(NC(=O)c3ccc4c(C5CCCC5)c(-c5ncc(Cl)cn5)n(C)c4c3)CCC2)ccc1/C=C/C(=O)OCC(=O)OC
t1/2 (Liver microsome [2]): 2.08 h
t1/2 (Liver microsome [6]): 2.1 h

CCOc1cc(NC(=O)C2(NC(=O)c3ccc4c(C5CCCC5)c(-c5ncc(Cl)cn5)n(C)c4c3)CCC2)ccc1/C=C/C(=O)OCC[N+](C)(C)C.[Br-]
t1/2 [7]: 0.417 h
t1/2 (Liver microsome [2]): 1.73 h
t1/2 (Liver microsome [6]): > 5 h
